# Screening data deposited in PubChem BioAssay by several laboratories.
# This is a sample that favours compounds with a hit; in the whole collection about 1% have one here.
# XBP1 UPR activ – activators of adaptive arm of unfolded protein response (XBP1). CHO-XBP1 luciferase reporter, IRE1-XBP1 UPR activation, luminescence; percent of tunicamycin response, DMSO as zero. activation, % at 20 µM. 0.33% of 330,000 active. AID 463104;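 active means versus positive control, 20 µM dose yields 30% or more activation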;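 further: 100% = tunicamycin at 10 µg/mL and 0% = DMSO only wells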
#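 Material: CHO-XBP1 cells stably carrying IRE1-XBP1-driven luciferase reporter | Medium: F12 with 10% serum | Compound dosing: 20 µM single concentration, DMSO 1% | Incubation: Overnight seeding at 37 °C, 6 h compound treatment at 37 °C | Detection: Steady-Glo luminescence read | Read-out basis: % activation of reporter signal versus tunicamycin and DMSO controls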
# Beta2AR agonist – activates human beta-2 adrenergic receptor causing internalization; P07550; Am2.2-beta2AR cells, FAP receptor internalization, flow cytometry; response, % (test concentration not listed); 0.43% of 340,000 active;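 active means response above a set limit, near 3 SD of response in nonfluorescent compounds, cut at about 42% in these data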
# Target sequence (P07550 whole entry, looked up): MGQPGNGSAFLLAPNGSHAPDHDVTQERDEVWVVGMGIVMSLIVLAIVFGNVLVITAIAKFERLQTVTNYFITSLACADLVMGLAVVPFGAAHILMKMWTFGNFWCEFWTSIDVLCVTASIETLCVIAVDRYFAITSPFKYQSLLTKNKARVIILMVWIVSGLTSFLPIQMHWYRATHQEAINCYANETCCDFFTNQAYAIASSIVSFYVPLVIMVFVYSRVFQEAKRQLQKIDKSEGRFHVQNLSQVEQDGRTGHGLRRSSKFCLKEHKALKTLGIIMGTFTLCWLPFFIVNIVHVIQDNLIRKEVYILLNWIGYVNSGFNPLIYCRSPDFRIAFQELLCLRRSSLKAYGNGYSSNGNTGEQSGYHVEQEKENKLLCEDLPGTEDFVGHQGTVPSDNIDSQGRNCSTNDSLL
# T cell modulator – T cell immune modulators affecting CD8 T cell-vesicle binding; 0.068% of 330,000 active; response (vesicle binding), % at 7 µM; 2C CD8+ T cell-vesicle binding, flow cytometry; active compounds read low;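 active means response, share of CD8 T cells binding vesicles, and their 90th percentile fluorescence all below set limits, cut at about 80% in these data, passing the limit was not always enough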;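 further: values below 100% mean blocked vesicle binding to the CD8+ T cells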
#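 Incubation: binding step 1.5 h, 37 °C, antibody labelling 20 min, ice; system: murine 2C transgenic CD8+ T lymphocytes; technique: cytometric PE anti-B7-1 and Alexa647 anti-CD8 signals after 1% paraformaldehyde fixation; also added: QL9-charged Drosophila Ld/ICAM-1/B7-1 vesicles; control set: naked versus QL9-loaded vesicles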
# CHOP UPR activ – apoptotic UPR (CHOP) activation | CHO-CHOP luciferase reporter, luminescence; percent of tunicamycin response over DMSO baseline | activation, % at 10 µM | 0.34% of 330,000 active | AID 449763;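 active means at 10 µM dose, activation of 40% or more, normalized to positive control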;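 further: 100% = tunicamycin at 10 µg/mL and 0% = DMSO alone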
#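 Material: CHO-CHOP cells, stable luciferase reporter of PERK-eIF2a-CHOP signalling; quantity: 500 reporter cells seeded per well; buffer or medium: F12 medium containing 10% fetal bovine serum; compound: one dose, 10 µM in 0.5% DMSO; incubation: 6 h compound treatment, 37 °C; measured by: Steady-Glo luciferase luminescence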
# Beta2AR ag CP1 – human beta-2 adrenergic receptor agonism, cherry pick. shares compounds with Beta2AR agonist. Am2.2-beta2AR cells, FAP surface receptor, flow cytometry; active compounds read low. percent response (surface receptor), % at 10 µM. 25% of 1,100 active. AID 540358;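 active means surface receptor percent response at or below 58%, roughly 3 SD from nonfluorescent compounds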
# FAP fluor counter – counter-screen for beta-2AR agonists: fluorescence in Am2.2 cells. FAP fluorogen flow cytometry, fluorescence counterscreen; active compounds read low. shares compounds with Beta2AR agonist. 1,100 tested, under 10 active. calls only at 10 µM. AID 588765;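 active means percent response below a set limit in fluorescence channel 1 and below 50% in channel 8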
# * marks the source's active call; other numbers are inactive results; i = inactive; x = no result given.
SMILES,XBP1 UPR activ,Beta2AR agonist,T cell modulator,CHOP UPR activ,Beta2AR ag CP1,FAP fluor counter
CC1=NN(C(N)=S)C(=O)C1N=Nc1ccccc1 (stereo unspecified),3,-1,230,5,108,i
CCOc1ccc2nc(SCCNS(=O)(=O)c3ccccc3)sc2c1,0,61*,129,0,102,i
CC1C[C@@]2(NC(=O)NC2=O)C(C)CN1C (stereo partly specified),-5,46*,628,-4,108,i
CCOC(=O)/C(=C\c1ccc(N2CCC(c3ccccc3)=N2)cc1)C(C)=O,x,-95,x,x,x,x
COc1ccc(CN2CCN(C(=O)c3cc(-c4cccnc4)nc4ccc(Cl)cc34)CC2)c(OC)c1OC,3,10,236,1,x,x
COc1ccc(CNC(=O)CN(C(=O)c2snc(C(N)=O)c2N)c2ccc(F)cc2)cc1,0,47*,290,0,87,i
CNc1ccc([N+](=O)[O-])cc1-c1nc2ccccc2[nH]c1=O,-1,61*,437,-1,91,i
COC(=O)c1ccc(COc2ccccc2/C=C(\C#N)C(=O)Nc2ccccc2C)cc1,8,1,358,2,x,x
CC1(C)Cc2c(c(N3CCOCC3)nc3sc4c(NCCN)ncnc4c23)CO1,x,105*,x,x,10*,i
O=C(CSc1nnc(SCc2ccccc2)s1)N/N=C/c1ccc(Cl)cc1Cl,1,-4,327,0,x,x
COc1ccc(Cl)cc1NC(=O)COc1ccc(S(=O)(=O)N2CCOCC2)cc1C,7,0,251,8,75,i
COc1ccc(C2/C=C\CN(C(=O)OCc3ccccc3)CC(=O)N2Cc2ccc(F)cc2)cc1 (stereo unspecified),0,0,x,-3,x,x
CCOCCCNC(=O)c1cc(-c2cccnc2)nc2ccc(S(=O)(=O)N3CCC(C)CC3)cc12,-3,59*,311,2,57*,i
Cc1ccc(-n2c(C)nnc2SCC(=O)Nc2ccccc2)cc1,-2,-2,295,0,x,x
O=C(c1ccco1)N1CCCC(c2nc3c(nnn3Cc3c(Cl)cccc3Cl)c(=O)[nH]2)C1 (stereo unspecified),0,50*,339,0,124,i
Cc1cc(S(=O)(=O)N2CCCC2)ccc1OCC(=O)Nc1ccc(C(N)=O)cc1,1,2,310,1,113,i
N#Cc1c(NC(=O)CSc2ncccn2)oc(-c2ccccc2)c1-c1ccccc1,-1,49*,562,0,117,i
CCN(CC)c1c([N+](=O)[O-])c(=O)n(C)c2ccccc12,-3,-7,256,1,x,x
CCCCC(=O)Nc1ccc(C(=O)N2CCCC(C(=O)OCC)C2)cc1 (stereo unspecified),-1,61*,156,1,41*,i
Cc1cc(NS(=O)(=O)c2ccc(NC(NC(=O)C(C(F)(F)F)C(F)(F)F)(C(F)(F)F)C(F)(F)F)cc2)no1,x,1,x,x,x,x
COc1cc(-c2cc(N)n(S(=O)(=O)c3ccccc3)n2)cc(OC)c1OC,1,62*,352,-1,98,i
Cc1ccc(C(=O)c2cc([N+](=O)[O-])ccc2N2CCCCC2)c(C)c1,16,61*,522,1,41*,i
O=C1C2C3CCC(CC3)C2C(=O)N1c1ccccc1 (stereo unspecified),4,-1,113,1,x,x
